Data: the EternaBench riboswitch data

Test system: MS2 coat protein
Assay: apparent Kd, MS2 coat protein; higher = weaker binding; RNA-MaP array; FMN 200 µM where present
Procedure, shortened: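 Stalled E. coli RNA polymerase transcribed the designs on Illumina sequencing-chip clusters. SNAP-549-labelled MS2 coat protein was titrated from 0.7 or 1.5 nM, doubling to 3 µM, without and then with constant ligand, in 100 mM Tris-HCl pH 7.5, 80 mM KCl, 4 mM MgCl2, BSA, DTT, yeast tRNA and Tween-20. Per-cluster binding curves were fitted to green signal normalised to red-channel RNA signal and control-cluster median Fmax. The apparent Kd is the median of the filtered fits.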

[1] = designed as: OFF switch for flavin mononucleotide, no ligand
[2] = ligand present: flavin mononucleotide, designed as: OFF switch for flavin mononucleotide
[3] = designed as: ON switch for flavin mononucleotide, no ligand
[4] = ligand present: flavin mononucleotide, designed as: ON switch for flavin mononucleotide

| Sequence | apparent Kd [1] [µM] | apparent Kd [2] [µM] | apparent Kd [3] [µM] | apparent Kd [4] [µM] |
| --- | --- | --- | --- | --- |
| ACACGGUAUGUAGGAUAUGCAUAGCAUUGCUAUGCAGAAGGACAUGAGGAUCACCCAUGUAUGUAUUCCAUACUAAUCCCGUGA | 0.00578 | 0.00588 | – | – |
| CUGCCGUAGGAGAAGGACGGCGGGUUAUUUUUUUACAUGAGGAUCACCCAUGUAGGAUAUCCUACGUCAGGCAACCUACUACAG | 0.00636 | 0.00954 | – | – |
| AAAAUAUAAAGAGAGGAUAUCCAAAGAACCACAUGAGGAUCACCCAUGUAAAGAAAGAAUAAGUGGGAGAAGGCUCAAAUAAUAA | – | – | 0.187 | 0.0292 |
| GGAGCUCACAUUAACAUGAGGAUCACCCAUGUCUCUUGACAUGAGGAUAUGGAUCCUAAUUGGAUCCAGAAGGCAUGGAGCUCC | – | – | 1.65 | 0.108 |
| UGGUACUAGGGAGGAUAUGGGAAGAUACAUGAGGAUCACCCAUGUUUAAGAAUGCCGAGAGGCAACUAGAAGGACCUAGUACCU | – | – | 0.896 | 0.0636 |
| CGAUUAUUGAUCCAUUUUUUCAACAUGAGGAUCACCCAUGUGCAGGAUAUCGUGAUUAUUAUCAACGAGAAGGGCAAAUUCACG | 0.0495 | 0.145 | – | – |
| GGUGGACAUGAGGAUCACCCAUGUGAGGAUAUCGGCCGGUGCGUGGUGGCUGGCGUCUCGAGAAGGCACAUAGU | 0.0921 | 0.166 | – | – |
| ACAUGAUACAAGAAGGAUGAAUUAGAUUUGAUCAUAGGAUAUUGUUAUAUUGUUUACUCUAAUAACAUGAGGAUCACCCAUGUA | – | – | 0.0104 | 0.00694 |
| AGGGUGUCGCUCAAUAACAUGAGGAUCACCCAUGUGCAUUAGAGAAGGGACCCGGGCGCGUGGAGUCAGGAUAUCUAUCUGCCA | 0.0344 | 0.03 | – | – |
| AGUAACAUACUCAACAUGAGGAUCACCCAUGUACUCUCUUGUAAGGAUAUACAUUCGUAUUGAUAGUAGAAGGUACCAAUUAAG | – | – | 0.0535 | 0.0574 |
| GGAUUACAUGAGGAUCACCCAUGUGAGGAUAUCGAUGUCCUCAAUGGAGUGCGGGACUCGAGAAGGCACUUGGA | 0.338 | 0.168 | – | – |
| UAUGGUAAAGUCAGGAUAUACGUACGUCGUUCUAGGUAGAAGGGACAUGAGGAUCACCCAUGUAUGGUAGUGUU | 0.09 | 0.0889 | – | – |
| UUUUUGUGAGGAUAUCAGUAGUAAAUAAAUAAAAUAACUACUGAGAAGGCACAUGAGGAUCACCCAUGUUCUUU | 0.0189 | 0.0496 | – | – |
| CAGCGAAAGCUGAAUCUGUAGAGAGAGGAUAUACAAGAUAUCAUCCAUACAUGAGGAUCACCCAUGUAGAAGGCUCUCUACAGU | 0.00503 | 0.00723 | – | – |
| AAGAAGUCAGGAUAUGCUGCUCGUCACUUGCGUGAUGAGUAGCAGAAGGGACAUGAGGAUCACCCAUGUAAAGG | 0.164 | 0.356 | – | – |
| CGAUAGGACAGAGGAUAUACACAUGAGGAUCACCCAUGUAAUUACAACUCAUGAGGAUCACCCAUGUAGAAGGCUGUCCUAUCG | 0.397 | 0.43 | – | – |
| GUUCUUCCUGUAAGGAUAUCCAUGUAUCAGUUUAUGGAGAAGGUACAUGAGGAUCACCCAUGUCACCCGCGUUA | 0.0201 | 0.0461 | – | – |
| AAUCGCAGUGCAGGAUAUCCAAGGUUUGGCGAAGGAGAAGGGCAUGCGACAUGAGGAUCACCCAUGUAAAGUAUGGCGUCCUCU | 0.231 | 0.117 | – | – |
| UGUUGUAUUACAGGAUAUCUAUUAGUAUUAUUUAGAGAAGGGUAUUCACAUGAGGAUCACCCAUGUAUAUACGAGGAAGUUGUG | – | – | 0.0469 | 0.0484 |
| GCCGAUUAAGUCAGGAUAUACCUAUGGAUACAUAGGUAGAAGGGACAUGAGGAUCACCCAUGUUCCUCAGCGGC | 0.0166 | 0.0502 | – | – |
| GUAGCAUACAGAGGAUAUUCAAACCGGAAACGGAACAUGAGGAUCACCCAUGUGGCGAAAGCCAGGGAGAAGGCUGAAUGCUAC | – | – | 0.0445 | 0.0168 |
| CGGUGCUGAGGAUAUACAUGAGGAUCACCCAUGUGUUCCGGCUAGCUGACUGGCGCUUGUAGAAGGCAGUACUG | 0.0173 | 0.101 | – | – |
| CUGUUGUGGUACUGCAUGGCUUGGAGAGAAGGGUGAUUCACAUGAGGAUCACCCAUGUAGGACUUACAGGAUAUUUCCGGGUCU | – | – | 0.0626 | 0.1 |
| GGAGACCUCGCAGGAUAUGCUGGACUUUGUCCAGCAGAAGGGUGAAAACAUGAGGAUCACCCAUGUAUGGUCUCCAAAUUUAAU | – | – | 1.06 | 0.0543 |
| GCCAUCGCAUGAGGAUAUGGCACCGGUUCGGUGCCAGAAGGCAUGUCAAAUGACAUGAGGAUCACCCAUGUAGUUAAGAUGGCA | – | – | 0.215 | 0.0147 |
| CCGACGAAAAUCGGGCUACAUGAGGAUCACCCAUGUGCUUCACAGGAUAUGGUACGUAGUGAGUUCCAGAAGGGUGAUUAAUCU | – | – | 0.205 | 0.129 |
| UGAUCGAAAGAUCAUAGAUUCUGCUAGGAUAUGCAGGAGUUGCGCUUUACAUGAGGAUCACCCAUGUAGAAGGAGUAGAGUCUA | 0.00677 | 0.00888 | – | – |
| CAACUGAGCGUAAAUUACCUGAACAUGAGGAUCACCCAUGUGGAGGAUAUUGACUUAGCAAAACUCGAGAAGGCCACUGGGUAG | 0.0446 | 0.0185 | – | – |

| Sequence | apparent Kd [1] [µM] | apparent Kd [2] [µM] | apparent Kd [3] [µM] | apparent Kd [4] [µM] |
| --- | --- | --- | --- | --- |
| ACAUUUUAUGCAGGAUAUUGACAUAUAUUUAAACAAGAAGGGCAUUACAUGAGGAUCACCCAUGUUAUAUUGGUAUAUAAGUUC | 0.0174 | 0.0148 | – | – |
| GCACAUGGCAUAGGAUAUAGAAGUAUACAUUAUAUAGGUAGUGUCACAACACUAGAAGGAUGAAACAUGAGGAUCACCCAUGUA | – | – | 0.0162 | 0.0123 |
| GUUACAUGAGGAUCACCCAUGUAUGUGUGGGAGUAAGUGUCUUAGGAUAUCUAUGAUUUAAUUGAAGAGAAGGAAGAUUGUUGU | – | – | 0.116 | 0.122 |
| GUGUAGAUAUCAGGAUAUCCAUUUCCUACAUGAGGAUCACCCAUGUAGAUGAUCACCCAUGUAAAGGAGAAGGGAUAUCUAUAC | – | – | 0.206 | 0.173 |
| UUGGAGUACGUAGGAUAUGUAGGAUAUUCCUACAUGAGGAUCACCCAUGUUUACAUGGAAGAAGGACAGAAGGACGUGCUCCAU | – | – | 1.12 | 0.0147 |
| CUCAUGUAAGGAUAUCAGUAGUAAAAAAAUAAAAUUACUACUGAGAAGGUACAUGAGGAUCACCCAUGUCCUGG | 0.0333 | 0.0179 | – | – |
| UCCAUGUUAGGAUAUUACAUGCAGGCUGUAACACGCCGGUGUAAGAAGGAACAUGAGGAUCACCCAUGUGUCGU | 0.068 | 0.137 | – | – |
| ACGGAACAUGAGGAUCACCCAUGUAUCUGAAAUAUGGACUCACAGGAUAUCCAGAGUUGCCAAUCGGAGAAGGGUGACUCCAGA | – | – | 0.0201 | 0.0167 |
| ACGACUAGAGGAUAUACAUGAGGAUCACCCAUGUAACUGUCAGGAGACUGACGGAGAUGUAGAAGGCUAGUCGA | 0.0166 | 0.0392 | – | – |
| AAUAACAGAGGAUAUACUGUUUUAUGUGUUUAUUAUUUUAAACAUGAGGAUCACCCAUGUAGAAGGCUGAAUAA | 0.0427 | 0.0428 | – | – |
| CUCUUGGCAGGAUAUGCUCUUUUAGACAUGAGGAUCACCCAUGUGCUCAUUCCUUCUUUUGCAGAAGGGCCUUAAC | 0.073 | 0.0547 | – | – |
| CGCAAGUCAGGAUAUUCGACAGGUAAAUCAGUGGAUCAGAAGGAGAAGGGACAUGAGGAUCACCCAUGUAAGUA | 0.0497 | 0.0294 | – | – |
| GGUGGACAUGAGGAUCACCCAUGUGAGGAUAUCGGCUGGCUAGUGGCUGACGGCUGCUCGAGAAGGCGCAUUGU | 0.0783 | 0.107 | – | – |
| AGCUACGUUUCGUAGCAGUGUCAUCGAGAAGGCCUCAUAACAUGAGGAUCACCCAUGUUAGCAUGGGAGGAUAUCGAUGAUACA | – | – | 0.0588 | 0.0242 |
| GCACUGCGAGGAUAUACAUGAGGAUCACCCAUGUGUCGGCAGCGAUGCCAGUACAAAUGUAGAAGGCGCGUAAA | 0.026 | 0.114 | – | – |
| AGGGUAUGAACAUGAGGAUCACCCAUGUAAACGGAAACGAAUGAGGAUAUCGAUAGCAAAGCUAUCGAGAAGGCAUGGGACCCU | – | – | 0.286 | 0.0491 |
| GGUGGACAUGAGGAUCACCCAUGUGAGGAUAUCGGCUGGCUAGCGGCGGACGGCUUCUCGAGAAGGCGCAUUGU | 0.0578 | 0.0571 | – | – |
| GGAGACCUCACAGGAUAUGCUGGACUUUGUCCAGCAGAAGGGUGAAACAUGAGGAUCACCCAUGUAAUGGUCUCCAAAUUUAAU | – | – | 1.03 | 0.0556 |
| GGAUAGGACAGAGGAUAUACGUGCUAGAGAUACUAGCAAGAUUUCCUCACAUGAGGAUCACCCAUGUAGAAGGCUGUCCUAUCG | 0.0132 | 0.348 | – | – |
| AGUGUCAUCGAGAAGGCCUCAACAUGAGGAUCACCCAUGUUGCAAAAUGGGAGGAUAUCGAUGAUACAGCUACGUUUCGUAGCA | – | – | 0.0153 | 0.00521 |
| UAAUAAUUAAGAGGAUAUAUACAACAUGAGGAUCACCCAUGUACCCAUGUAGUAGAAGGCUUAUUUUUAUUUAAUAAUAUAAUU | – | – | 0.122 | 0.0401 |
| UUGCGCUGUCGAGAGGAUAUGCGGUGUUGGACAUGAGGAUCACCCAUGUUAGCGAUUGCUUUACGGUAGAAGGCUCUUCAGCUGC | – | – | 0.0788 | 0.0529 |
| GGGUACAUCGGAGGAUAUCAUGUAAAUACAUGAGGAUCACCCAUGUCGAUGGAGACAUCGGAGAUUGAGAAGGCCGACGUACCG | – | – | 0.187 | 0.00915 |
| AUCAGCUCGUCAGGAUAUACGUCACUGGGUCAGCAGUGUGGUAAGAUCACAUGAGGAUCACCCAUGUAGAAGGGACGAGCUGAU | 0.0663 | 0.483 | – | – |
| GGACCGUGCAGAGUUCGCGGUCGGCAGGAUAUGACAUGAGGAUCACCCAUGUGAACUCCAUUGGGUCAGAAGGGCCACGACACA | 0.0198 | 0.078 | – | – |
| ACUUAUCAUGUAGGAUAUGCGUGGCGAAGCUAUGCAGAAGGACAUGAGGAUCACCCAUGUUUUAGCGUCUGCGUACAGAUGCGU | 0.054 | 0.192 | – | – |
| CGGUCGAUAUCAGGAUAUCGAUUAAUUACAUGAGGAUCACCCAUGUUGACAAGGAAUAUAACAUGCGAGAAGGGAUUACGAUCG | – | – | 0.0101 | 0.00845 |
